Assay results collected from several papers.
Compare with care: the assays were run in different laboratories. ≈ marks a conversion by molar mass, not a printed value.

Structure (SMILES) | organism | assay | system | conditions | quantity | value
COc1ccccc1-c1nc(N2CCC(c3ccccn3)C2)c2ccccc2n1 (stereo not drawn) | Trypanosoma cruzi | parasite growth, imaging | U2OS | intracellular, amastigote | IC50 | 910 nM
Nc1nc(O)c2ncn(COC(CO)CO)c2n1 | Human betaherpesvirus 5 | cytopathic effect | AD169 | – | IC50 | 900 nM
CCOC(=O)c1c(NC(=O)c2cc(C(F)(F)F)cc(C(F)(F)F)c2)sc2c1CCN(C(=O)OC(C)(C)C)C2 | Mycobacterium tuberculosis | microbial growth, resazurin | H37RV | 7 days | MIC | > 100 µM
O=C1NN=C(N=Cc2ccccc2O)C1=NNn1c(-c2ccccc2)nc2ccccc2c1=O | Monascus purpureus | microbial growth, broth dilution | – | – | MIC | 111 µM (≈ 50 µg/mL)
c1ccc(-c2nc(N3CCCC3)c3ccccc3n2)nc1 | Trypanosoma cruzi | parasite growth, imaging | U2OS | intracellular, amastigote | IC50 | 3100 nM
CCOC(=O)c1c(NC(=O)c2c(F)c(F)c(F)c(F)c2F)sc2c1CCN(CC)C2 | Mycobacterium tuberculosis | microbial killing | H37RV | 21 days | MBC | < 5 µM
NC(=O)c1cccc(-c2nc(N3CCC(c4ccccn4)C3)c3ccccc3n2)c1 (stereo not drawn) | Trypanosoma cruzi | parasite growth, imaging | U2OS | intracellular, amastigote | IC50 | 9330 nM
CCN1CCc2c(sc(N)c2C(=O)NCc2ccccc2OC)C1 | Mycobacterium tuberculosis | microbial growth, resazurin | H37RV | – | MIC | > 200 µM
CC(C)(Nc1nc(-c2ccccn2)nc2ccccc12)c1ccccn1 | Trypanosoma cruzi | parasite growth, imaging | U2OS | intracellular, amastigote | IC50 | 1400 nM
CC1=NN(CNc2c(O)c(S(=O)(=O)O)cc3ccccc23)C(=O)C1=NNn1c(-c2ccccc2)nc2ccccc2c1=O | Monascus purpureus | microbial growth, broth dilution | – | – | MIC | 41.8 µM (≈ 25 µg/mL)
CCN1CCc2c(sc(N)c2C(=O)O)C1 | Mycobacterium tuberculosis | microbial growth, resazurin | H37RV | – | MIC | > 400 µM
CC1=NN(CNC(=O)c2ccccn2)C(=O)C1=NNn1c(-c2ccccc2)nc2ccccc2c1=O | Monascus purpureus | microbial growth, broth dilution | – | – | MIC | 104 µM (≈ 50 µg/mL)
CCCCNC(=O)c1c(N)sc2c1CCCC2 | Mycobacterium tuberculosis | microbial growth, resazurin | H37RV | – | MIC | > 300 µM
O=C(N[C@@H](Cc1ccccc1)C(=O)c1cc(-c2ccccc2)no1)[C@H](Cc1ccccc1)NC(=O)N1CCOCC1 (mixture of isomers) | Trypanosoma cruzi | parasite growth | TULAHUEN | intracellular, amastigote | IC50 | 28000 nM
O=C1NN=C(N=Cc2ccc(O)cc2O)C1=NNn1c(-c2ccccc2)nc2ccccc2c1=O | Monascus purpureus | microbial growth, broth dilution | – | – | MIC | 53.5 µM (≈ 25 µg/mL)
CCOC(=O)c1c(NC(=O)c2ccccc2)sc2c1CCN(CC)C2 | Mycobacterium tuberculosis | microbial growth, resazurin | H37RV | – | MIC | 279 µM (≈ 100 µg/mL)
c1ccc(CNc2nc(-c3ccccn3)nc3ccccc23)cc1 | Trypanosoma cruzi | parasite growth, imaging | U2OS | intracellular, amastigote | IC50 | 1400 nM
O=[N+]([O-])c1ccc(-c2nc3cccc(O)c3[nH]2)o1 | Staphylococcus haemolyticus | microbial killing | – | – | MBC | 0.5 µg/mL
c1ccc2c(N3CCCCC3)nc(-c3ccncn3)nc2c1 | Trypanosoma cruzi | parasite growth, imaging | U2OS | intracellular, amastigote | IC50 | 32400 nM
Cc1cc2nccc(-c3cccnc3)c2c(C)c1-c1ccc(CN2CCOCC2)cc1 | Mycobacterium tuberculosis | microbial growth | H37RV | – | MIC90 | 5 µM (≈ 2.05 µg/mL)
c1ccc(-c2nc(N3CCC(c4ccccn4)C3)c3ccccc3n2)nc1 (stereo not drawn) | Trypanosoma cruzi | parasite growth, imaging | U2OS | intracellular, amastigote | IC50 | 1200 nM
Cc1ccc2nc(-c3ccc(F)c(F)c3)c(CN3CCN(C4CCCCC4)CC3)n2c1 | Trypanosoma cruzi | parasite growth | TULAHUEN | 6 days, intracellular, amastigote | EC90 | > 5000 nM
Cc1cc2nc(C(=O)N3CCOCC3)cc(-c3ccccc3Cl)c2c(C)c1-c1ccncc1 | Mycobacterium tuberculosis | microbial growth | H37RV | – | MIC90 | 15 µM (≈ 6.87 µg/mL)
COc1ccccc1CNC(=O)c1c(N)sc2c1CCCC2 | Mycobacterium tuberculosis | microbial growth, resazurin | H37RV | – | MIC | 316 µM (≈ 100 µg/mL)
